Source: PubChem BioAssay (several laboratories)
ARFGAP1 inhibitor – rat ARFGAP1 inhibition. Arfgap1-stimulated ARF1 GTP hydrolysis, GDP FP detection. inhibition, % at 16.5 µM. hit rate 0.26% among 360,000. Q62848. AID 651572;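 active = inhibition above a per-plate limit, mean inhibition of low control wells plus 3 SD, cut at about 25% in these data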;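 note: 0% = DMSO wells with enzyme and 100% = wells lacking Arfgap1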
Target sequence (Q62848 1-136 limits assumed): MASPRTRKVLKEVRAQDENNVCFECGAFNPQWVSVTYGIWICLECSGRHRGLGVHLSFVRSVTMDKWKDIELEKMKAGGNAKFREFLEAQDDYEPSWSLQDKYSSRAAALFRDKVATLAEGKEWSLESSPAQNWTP
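Material – truncated rat Arfgap1 GAP domain · Buffer or medium – HEPES-based buffer, pH 7.5 · Reagent – human ARF1(Δ1-17)-GTP substrate · Dosing – 16.5 µM single point, 1.26% DMSO · Schedule – GTP hydrolysis reaction 2 h at 25 °C · Technique – GDP detection by fluorescence polarization · Benchmarks – No-Arfgap1 wells (100%) versus DMSO full-reaction wells (0%) · Repeats – single replicate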
ASAP1 GAP inh – blocks human ASAP1-stimulated Arf1 GTP hydrolysis; AID 624377; inhibition, % at 16.5 µM; hit rate 0.19% among 360,000; Q9ULH1; GDP FP detection; in the data active = inhibition above about 25%;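 note: 0% = vehicle with enzyme and substrate and 100% = no enzyme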
FGF22 binding – binders of recombinant human FGF22 by thermal shift; AID 651658; activity (Tm shift, normalised), % at 9.99 µM; SYPRO orange fluorescence; percent of sucrose octasulfate shift, DMSO zero; hit rate 1.5% among 340,000; Q9HCT0;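 active = mean Tm shift, scaled 0 neutral to 100 positive control, at about 1.3% or above, every replicate too, limit read from the data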
Efflux pump inh – antifungal efflux pump inhibition, Nile Red retention | hit rate 0.44% among 330,000 | AID 485275 | inhibition, % at 10 µM | S. cerevisiae Candida pump triplex;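 active = plate passing quality check with inhibition over a set limit, or well fluorescence over plate mean plus 4 SD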;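 note: Nile Red retained in pooled yeast measured as flow cytometry median fluorescence; 0% = buffer negative control and 100% = Enniatin B positive control; higher means more Nile Red kept so more efflux inhibition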
Rtt109 HAT inh – blocks Candida albicans Rtt109/Vps75 acetyltransferase activity. Q5AAJ8. hit rate 0.16% among 330,000. inhibition, % at 34.9 µM. purified Rtt109/Vps75, ThioGlo CoA-SH fluorescence, 4 h;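 active = inhibition of at least 50% in every replicate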
Target sequence (Q5AAJ8 whole entry, looked up): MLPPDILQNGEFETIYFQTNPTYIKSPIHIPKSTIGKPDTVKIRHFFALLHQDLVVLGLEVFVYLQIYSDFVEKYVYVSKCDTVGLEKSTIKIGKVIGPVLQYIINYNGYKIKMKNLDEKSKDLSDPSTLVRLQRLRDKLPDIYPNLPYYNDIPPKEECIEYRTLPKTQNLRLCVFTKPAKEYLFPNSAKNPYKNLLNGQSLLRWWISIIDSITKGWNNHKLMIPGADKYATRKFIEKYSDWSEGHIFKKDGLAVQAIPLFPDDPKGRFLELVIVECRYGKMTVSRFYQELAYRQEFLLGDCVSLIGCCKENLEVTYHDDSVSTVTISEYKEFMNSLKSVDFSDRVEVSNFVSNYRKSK
Active calls of the source: *; x = no result shown; ! = a repeat was not active. Hits are enriched below; roughly 1.9% of the tested compounds scored in any of these assays.

SMILES | ARFGAP1 inhibitor | ASAP1 GAP inh | FGF22 binding | Efflux pump inh | Rtt109 HAT inh
COc1cccc(Oc2cn[nH]c2-c2ccc(OCC(=O)NN)cc2O)c1 | 2 | 10 | 0 | 0 | x
Cc1cccc(NC(=S)N=Nc2c(O)n(C)c3ccc(S(=O)(=O)N4CCOCC4)cc23)c1 | 2 | 8 | 0 | 0 | -2
CNc1ccc([N+](=O)[O-])cc1 | -8 | -5 | 0 | 0 | 0
CC(C)SCC(=O)Nc1ncc2c(n1)-c1ccccc1CC2 | 4 | 2 | 44* | 0 | 5
Cc1ccc(NC(=O)C(=O)NCc2ccc(/C=C(/C#N)C(=O)NCc3cccnc3)o2)cc1 | 8 | 2 | x | 0 | -5
Cc1cc(C)n2nc(C(=O)OCC(=O)c3c[nH]c4ccccc34)nc2n1 | 6 | 4 | 44* | 0 | 2
Cc1ccc(NC(=O)CC(NCC2CCCO2)C(=O)O)cc1C (configuration not stated) | -2 | 5 | 43* | 0 | 7
CCC(C)n1c(=S)[nH]c2ccccc2c1=O (configuration not stated) | 3 | 4 | 43* | 0 | 10
O=C(O)COc1ccc(NC(=O)c2cccs2)cc1 | -6 | -2 | 0 | 0 | 6
Cc1ccc(S(=O)(=O)N2CCOCC2)cc1NC(=O)CSc1nnc2n1CCCCC2 | 10 | 8 | 0 | 0 | 4
CC(C)CC#Cc1ccc2c(c1)O[C@H](CN(C)Cc1ccncc1)[C@@H](C)CN([C@H](C)CO)S2(=O)=O | x | x | 0 | x | x
COc1cccc(/C=C(/C(=O)OCC(=O)NCC2CCCO2)c2ccccc2)c1 (configuration not stated) | -1 | 1 | 43* | 0 | -2
CC(C)(C)c1[nH]nc2c1C(c1ccco1)C(C#N)=C(N)O2 (configuration not stated) | 5 | 9 | 44* | 0 | -3
NC(=O)c1ccc(NC(=O)COC(=O)CCC(=O)c2ccc(Cl)cc2)cc1 | 3 | 13 | 43* | 0 | -9
CCCCN(C)S(=O)(=O)c1ccc(C(=O)N(CCN(C)C)c2nc3ccc(C)cc3s2)cc1 | -6 | 13 | 44* | 0 | x
COc1ccc(CCNC(=O)CN(c2ccccc2OC)S(C)(=O)=O)cc1OC | -8 | 1 | 1 | 0 | x
COc1cccc(NC(=O)C(=O)NCCCN2CCCC2=O)c1 | 7 | -1 | 0 | 0 | 2
C[C@@H]1CCCCO[C@H](CN(C)Cc2ccc3c(c2)OCO3)[C@@H](C)CN([C@@H](C)CO)C(=O)c2cc(NC(=O)C3CCCCC3)ccc2O1 | x | x | 13* | x | x
CC(C)(C)c1cc(CCC(=O)Nc2ccncc2)cc(C(C)(C)C)c1O | 1 | -9 | 18* | 0 | 0
O=C1CCCc2sccc2N1 | 9 | 3 | 0 | 0 | 2
COc1ccccc1N/N=C/c1ccc2c(c1)OCO2 | -4 | 21 | 44* | 0 | x
COc1ccc(CNC(=O)COC(=O)c2ccc(S(=O)(=O)N3CCCCC3)cc2)cc1 | 6 | -9 | 0 | 0 | 52*
NS(=O)(=O)c1ccc(N/C=C\C(=O)c2ccncc2)cc1 | -12 | -6 | 43* | 0 | 7
NC(=O)CCN(Cc1ccccc1)S(=O)(=O)c1ccccc1 | -2 | 1 | x | 0 | 0
CCCNC(=O)CN1CCN(c2cc3ccccc3c(Cl)n2)CC1 | -8 | -8 | -1 | 0 | -4
SMILES | ARFGAP1 inhibitor | ASAP1 GAP inh | FGF22 binding | Efflux pump inh | Rtt109 HAT inh
O=C(COC(=O)c1cnccn1)c1ccc([N+](=O)[O-])cc1 | 3 | 1 | 0 | 0 | 137*
CCNC(=O)C[C@H]1CC[C@@H](NC(=O)C2CCC2)[C@@H](CO)O1 | x | x | 0 | x | x
Cc1cc(C)c(S(=O)(=O)N2CCN(C(=O)c3cccs3)CC2)c(C)c1 | 6 | -9 | 43* | 0 | 4
COc1ccc(-c2cccc(NC(=O)c3ccco3)c2)nn1 | 12 | -9 | 0 | 0 | -7
C/C(N)=C(/C#N)C(=O)CSc1nnc(C)n1-c1ccccc1 | 11 | -11 | 43* | 0 | 4
O=C(NOCc1ccccc1)c1ccc([N+](=O)[O-])cc1 | -11 | -15 | 0 | 0 | 2
O=C(NC(=S)Nc1ccc(Oc2ccccc2)cc1)c1ccc(Cl)cc1 | 2 | -4 | x | 0 | 55*
O=c1[nH][nH]c(-c2ccccc2O)c1C(C[N+](=O)[O-])c1ccc(Cl)cc1Cl (configuration not stated) | 1 | 0 | 0 | 1 | -3
CCOC(=O)CSc1nnnn1-c1cc(OC)ccc1OC | 15 | -7 | x | 0 | 13
C[C@@H]1CCCCO[C@H](CN(C)Cc2ccc(Cl)c(Cl)c2)[C@@H](C)CN([C@H](C)CO)C(=O)c2cc(N(C)C)ccc2O1 | -3 | 1 | 43*! | x | x
O=C1CCc2cc(S(=O)(=O)Nc3ccccc3Cl)ccc2N1 | 11 | -2 | 0 | 0 | 1
CCCNC(=O)[C@H]1[C@H](CO)[C@H]2Cn3c(ccc(/C=C/c4ccccc4)c3=O)[C@H]2N1CC1CC1 | x | x | 0 | x | x
Cc1ccc[n+](CC(=O)c2ccc(NC(=O)c3ccccc3)cc2)c1 | 3 | -4 | 44* | 0 | -5
COC(=O)Cc1csc(NC(=O)CSc2nnc3ccccn23)n1 | 0 | 10 | 44* | 0 | -6
CCCc1[nH]n(-c2ccc([N+](=O)[O-])cc2)c(=O)c1C=NCCN1CCNCC1 | x | x | x | 0 | x
O=C1OC[C@@H]2CCCN2C(=O)[C@@H](CC(=O)N(CCO)Cc2ccccc2)C/C=C\CC[C@H]1Cc1ccc(F)cc1 | 3 | -2 | 0 | 0 | 22
CO[C@@H]1CC[C@H]2CCOc3c(C#N)cccc3C(=O)N(C)C[C@H](C)C(=O)N(C)C[C@H]1O2 | x | x | 0 | x | x
CCCCCCCCNc1ncnc2[nH]ncc12 | -6 | 3 | 0 | x | -1
COc1cc(NC(=O)COc2c(C)cc(C)cc2[N+](=O)[O-])c(OC)cc1Cl | 3 | 4 | 0 | 0 | 52*
CCCN1CNC(=S)N(c2ccccc2C)C1 | -6 | 0 | 43* | 0 | 2
Cc1ccc(S(=O)(=O)N2CCCCC2)cc1NC(=O)COc1ccccc1F | -4 | 1 | 43* | 0 | 4
CC(=O)c1ccc(N(CC(=O)Nc2cc(C)on2)S(=O)(=O)c2ccc(C)cc2)cc1 | -5 | -6 | 43* | 0 | 1
O=C(Nc1ccccc1C(=O)NC(Cc1ccc(O)cc1)C(=O)O)c1ccccc1 (configuration not stated) | -11 | -17 | 44* | 0 | 3
C[C@@H]1CCCCO[C@H](CN(C)S(=O)(=O)c2ccccc2)[C@@H](C)CN([C@H](C)CO)C(=O)c2cc(NC(=O)CCC(F)(F)F)ccc2O1 | x | x | 3.9* | x | x
O=C(O)CCc1ccc(-c2ccccc2)o1 | -7 | 1 | x | 0 | 78*
